Measurements: ChEMBL document CHEMBL1124860, “Purine derivatives as competitive inhibitors of human erythrocyte membrane phosphatidylinositol 4-kinase” (J Med Chem, 1990)

Columns and labels:
[1] = target: T1, Phosphatidylinositol 4-kinase, PI4K (Homo sapiens, UniProt Q9BTU6+Q8TCG2+Q9UBF8+P42356); assay type: protein assay
[2] = target: T1, Phosphatidylinositol 4-kinase, PI4K; assay: Binding affinity (Ki) against human phosphatidylinositol 4-kinase; assay type: protein assay
Procedure, shortened: (§1)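 Human erythrocyte plasma membranes (0.36 mg protein) were incubated with PI (0.12 mM, [2-3H]PI tracer), ATP at 100 µM, ouabain, vanadate, DTT, 0.6% Triton X-100, MgCl2, EGTA, KCl/NaCl and HEPES pH 7.4 for 10 min at 30 °C. Lipids were extracted and deacylated, and the aqueous phase collected. Compounds were screened at 500 µM, then IC50 fitted from single dose-response curves. Ki = IC50/(1+[S]/Km), with ATP Km 221.5 µM.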

[3] = Vmax value was determined; assay type: ADME
CCn1cnc2c(N)ncnc21 = assay: (§2) Inhibition of Phosphatidylinositol 4-kinase at the ATP binding site; assay type: protein assay; settings: Homo sapiens
Procedure, shortened: as §1

Nc1[nH]cnc2ncnc1-2 = assay: as §2; assay type: protein assay; settings: Homo sapiens
Procedure, shortened: as §1

Nc1ncnc2c1ncn2C1CCCO1 = assay: as §2; assay type: protein assay; settings: Homo sapiens
Procedure, shortened: as §1

[4] = system: c1ccc(CNc2ncnc3[nH]cnc23)cc1; assay: as §2; assay type: protein assay; settings: Homo sapiens
Procedure, shortened: as §1

[5] = system: Nc1ncnc2c1ncn2[C@@H]1O[C@H](CO)[C@@H](O)[C@H]1O; assay: as §2; assay type: protein assay; settings: Homo sapiens
Procedure, shortened: as §1

Row | Compound | IC50 [1] | Ki [2] | also measured
1 | CCCCCc1nc2c(N)ncnc2n1CCCCC | 126.5 µM | – | –
2 | Nc1ncnc2c1nc(-c1ccccc1)n2-c1ccccc1 | 16.4 µM | 11 µM | –
3 | Cn1cnc2c(N)ncnc21 | 161 µM | 110.9 µM | –
4 | CN(C)c1ncnc2nc[nH]c12 [DIMETHYLADENINE] | 218 µM | 150.2 µM | –
5 | c1ccc(CNc2ncnc3nc[nH]c23)cc1 [6-BENZYLAMINOPURINE] | 240.4 µM | 199 µM | Vmax [3]: 25800 c.p.m.
6 | Cc1ccccc1-n1cnc2c(N)ncnc21 | 23.6 µM | 16.5 µM | –
7 | Nc1ncnc2c1ncn2[C@@H]1O[C@H](CO)[C@@H](O)[C@H]1O [ADENOSINE] | 30.3 µM | 19.2 µM | Vmax [3]: 31400 c.p.m.
8 | Nc1ncnc2c1ncn2C1CCCCCC1 | 7.2 µM | 5 µM | –
9 | Cc1nc2[nH]cnc(N)c-2n1 | 195.4 µM | 134.3 µM | –
10 | CCCCCc1nc2c(N)ncnc2n1-c1ccccc1 | 51.9 µM | 35.8 µM | –
11 | Nc1ncnc2c1ncn2C1CCCC1 | 8.7 µM | 6 µM | –
12 | Nc1nc(N)c2nc[nH]c2n1.O=S(=O)(O)O | 146.8 µM | 101.2 µM | –
13 | Nc1ncnc2[nH]ncc12 | 144.9 µM | 99.9 µM | –
14 | COc1ccc(-n2cnc3c(N)ncnc32)cc1 | 21.9 µM | 15.2 µM | –
15 | Nc1nc2ncnc-2c[nH]1 [2-AMINOPURINE] | 341.6 µM | 235.4 µM | –
16 | Cl.Nc1[nH]cnc2nc(NCc3ccccc3)nc1-2 | 133 µM | 91.7 µM | –
17 | Cc1nc2c(N)ncnc2n1-c1ccccc1 | 16.4 µM | 11 µM | –
18 | CC1(C)O[C@@H]2[C@H](O1)[C@@H](CO)O[C@H]2n1cnc2c(N)ncnc21 | 12.1 µM | 8.4 µM | –
19 | CC1(n2cnc3c(N)ncnc32)CCCCC1 | 7.2 µM | 5 µM | –
20 | CC(C)(C)c1ccc(-n2cnc3c(N)ncnc32)cc1 | 46.1 µM | 31.7 µM | –
21 | Cn1ncc2c(N)ncnc21 | 82.5 µM | 56.8 µM | –
22 | Nc1ncnc2c1cnn2-c1ccccc1 | 16.1 µM | 11 µM | –
23 | Nc1ncnc2c1nc1n2CCCC1 | 52.4 µM | 35.8 µM | –
24 | Nc1nc(N)c2[nH]c(-c3ccccc3)nc2n1 | 199.5 µM | 137.7 µM | –
25 | CCC(CC)(CC)n1cnc2c(N)ncnc21 | 134.1 µM | 93.7 µM | –
26 | Nc1ncnc2ccccc12 [4-AMINOQUINAZOLINE] | 91.7 µM | 63.4 µM | –
27 | COc1cccc(-n2cnc3c(N)ncnc32)c1 | 22.9 µM | 15.8 µM | –

Row | Compound | IC50 [1] | Ki [2] | also measured
28 | CCn1cnc2c(N)ncnc21 | 32.4 µM | 25.5 µM | Vmax [3]: 20800 c.p.m.
29 | Nc1ncnc2c1ncn2-c1cccc2ccccc12 | 78.8 µM | 54.4 µM | –
30 | Nc1ncnc2c1ncn2-c1ccccc1 | 15.4 µM | 10.3 µM | –
31 | CC(C)(C)n1cnc2c(N)ncnc21 | 10.2 µM | 6.9 µM | –
32 | Nc1ncnc2[nH]c(-c3ccccc3)nc12 | 48.8 µM | 33.6 µM | –
33 | Nc1[nH]cnc2nc(-c3cccc4ccccc34)nc1-2 | 129.8 µM | 89.5 µM | –
34 | Nc1[nH]cnc2nc(-c3ccccn3)nc1-2 | 75.6 µM | 52.3 µM | –
35 | Nc1ncnc2c1ncn2[C@@H]1O[C@H](COP(=O)(O)OP(=O)(O)O)[C@@H](O)[C@H]1O [ADENOSINE DIPHOSPHATE] | 145.3 µM | 100.1 µM | –
36 | Nc1ncnc2scnc12 | 116.9 µM | 80.6 µM | –
37 | Phosphatidylinositol 4-kinase, PI4K (Homo sapiens) (from UniProt Q9BTU6+Q8TCG2+Q9UBF8+P42356) | – | – | Km (CCn1cnc2c(N)ncnc21): 257 µM; Km (Nc1[nH]cnc2ncnc1-2): 297 µM; Km (Nc1ncnc2c1ncn2C1CCCO1): 262 µM; Km [4]: 239 µM; Km [5]: 179 µM
38 | CC(C)n1cnc2c(N)ncnc21 | 14.9 µM | 10.3 µM | –
39 | Nc1ncnc2c1ncn2C1CCCO1 (stereo not drawn) | 28.2 µM | 21.2 µM | Vmax [3]: 25800 c.p.m.
40 | Nc1ncnc2c1ncn2C1CCCCC1 | 6 µM | 3.7 µM | –
41 | Nc1ncnc2c1ncn2-c1cccnc1 | 46.2 µM | 31.8 µM | –
42 | Cl.Nc1ncnc2nc(Br)[nH]c12 | 215.3 µM | 148.4 µM | –
43 | CC(C)(C)Cn1cnc2c(N)ncnc21 | 12.8 µM | 9 µM | –
44 | Nc1ncnc2c1ncn2-c1ccc(Cl)cc1 | 41.1 µM | 28.2 µM | –
45 | Nc1ncnc2cc3ccccc3cc12 | 33 µM | 22.7 µM | –
46 | Nc1ncnc2c1ncn2-c1ccccc1F | 11.9 µM | 8.3 µM | –
47 | Nc1ncnc2c1ncn2C12CC3CC(CC(C3)C1)C2 | 6 µM | 4.1 µM | –
48 | Cn1c(-c2ccccc2)nc2c(N)ncnc21 | 34.9 µM | 24.1 µM | –
49 | Cl.Nc1ncnc2nc[nH]c12 | 182.6 µM | 85.8 µM | Vmax [3]: 22800 c.p.m.
50 | Nc1ncnc2c1ncn2C1O[C@H](CI)[C@@H](O)[C@H]1O (stereo partly drawn) | 23.1 µM | 15.9 µM | –
51 | CCCCCc1nc2[nH]cnc(N)c-2n1 | 68.9 µM | 47.5 µM | –
52 | Nc1ncnc2c1ncn2-c1cccc(F)c1 | 25.6 µM | 17.9 µM | –
53 | Nc1ncnc2c1ncn2Cc1ccccc1 [9-BENZYL-9H-ADENINE] | 84.4 µM | 57.9 µM | –
